Published values collected from several papers.
Each line is one published result; the experiments were not run side by side. pIC50: −log10 of the molar value.
Cell line: SK-BR-3
Observed: cell growth or viability

COC1=C2C[C@@H](C)C[C@H](OC)[C@H](O)[C@@H](C)/C=C(\C)[C@H](OC(N)=O)[C@@H](OC)/C=C\C=C(/C)C(=O)NC(=CC1=O)C2=O
pIC50 (SRB; 72 h): 7.30

COc1cc(Nc2nccc(-c3cnn4nc(OC)ccc34)n2)cc(C(F)(F)F)c1
pIC50 (ATP luminescence): 6.47

COc1cccc2c1C(=O)c1c(O)c3c(c(O)c1C2=O)C[C@@](O)(C(=O)CO)C[C@@H]3O[C@H]1C[C@H](N)[C@H](O)[C@H](C)O1
pIC50 (MTT; 72 h): 5.78

CC(=O)c1c(C)c2cnc(Nc3ccc(N4CCNCC4)cn3)nc2n(C2CCCC2)c1=O
GI50 (resazurin): 5000 nM

CN1CCN(c2ccc(Nc3ncc4cc(C#N)c(=O)n(C5CCCC5)c4n3)cc2)CC1
GI50 (resazurin; 96 h): 600 nM

CC(=O)O[C@H]1C(=O)[C@@]2(C)[C@H]([C@H](OC(=O)c3ccccc3)[C@]3(O)C[C@H](OC(=O)[C@H](O)[C@@H](NC(=O)c4ccccc4)c4ccccc4)C(C)=C1C3(C)C)[C@]1(OC(C)=O)CO[C@@H]1C[C@@H]2O
pIC50 (MTT; 72 h): 8.30

Cc1cc(C)n(-c2nc(NN=Cc3c[nH]c4ccccc34)nc(Nc3ccc(Br)cc3)n2)n1
pIC50 (SRB; 72 h): 5.22

CC(C)C[C@H](NC(=O)[C@H](Cc1ccccc1)NC(=O)c1cnccn1)B(O)O
pIC50 (ATP luminescence): 8.06

NNc1nc(Nc2ccccc2)nc(Nc2ccc(Br)cc2)n1
pIC50 (SRB; 72 h): < 4.52

COc1cc(OC)c(/C=C/S(=O)(=O)Nc2ccc(OC)c(N)c2)c(OC)c1
pIC50 (trypan blue; 96 h): 8.40
